Experimental data published in ChEMBL document CHEMBL3244142, “Antifungal properties of 2-bromo-3-fluorosuccinic acid esters and related compounds” (1977).
≈ marks a conversion by molar mass, not a printed value.

Tests used:
[1] = test system: Trichophyton mentagrophytes; test: Antifungal activity against Trichophyton mentagrophytes ATCC 9129 at pH 5.6 after 5 days in absence of 10% beef serum; format: functional
Outline: (§1)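 Agar-dilution MIC in Sabouraud dextrose agar at pH 5.6 or 7.0, with or without 10% beef serum. Plates were incubated at 28 °C for 5 days. MIC is the lowest concentration (µg/mL) giving 100% inhibition. Steps were 1 µg/mL up to 10, 2 µg/mL from 10–20, and 10 µg/mL from 20–100; 100 µg/mL was the top level, and no inhibition there is scored as >100.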

Candida albicans [2] = test: Antifungal activity against Candida albicans ATCC 10231 at pH 5.6 after 5 days in presence of 10% beef serum; format: functional
Mucor mucedo [3] = test: Antifungal activity against Mucor mucedo ATCC 7941 at pH 7 after 20 h in absence of 10% beef serum; conditions: ATCC 7941, 20 h
[4] = test system: Trichophyton mentagrophytes; test: Antifungal activity against Trichophyton mentagrophytes ATCC 9129 at pH 5.6 after 5 days in presence of 10% beef serum; format: functional; outline: as §1
Candida albicans [5] = test: Antifungal activity against Candida albicans ATCC 10231 at pH 7 after 5 days in presence of 10% beef serum; format: functional
Candida albicans [6] = test: Antifungal activity against Candida albicans ATCC 10231 at pH 7 after 20 h in absence of 10% beef serum; conditions: ATCC 10231, 20 h
Candida albicans [7] = test: Antifungal activity against Candida albicans ATCC 10231 at pH 5.6 after 20 h in absence of 10% beef serum; conditions: ATCC 10231, 20 h
Mucor mucedo [8] = test: Antifungal activity against Mucor mucedo ATCC 7941 at pH 7 after 20 h in presence of 10% beef serum; conditions: ATCC 7941, 20 h
Aspergillus niger [9] = test: Antifungal activity against Aspergillus niger ATCC 1004 at pH 5.6 after 5 days in presence of 10% beef serum; format: functional; outline: as §1
Mucor mucedo [10] = test: Antifungal activity against Mucor mucedo ATCC 7941 at pH 5.6 after 5 days in absence of 10% beef serum; format: functional
Aspergillus niger [11] = test: Antifungal activity against Aspergillus niger ATCC 1004 at pH 7 after 5 days in presence of 10% beef serum; format: functional; outline: as §1
Aspergillus niger [12] = test: Antifungal activity against Aspergillus niger ATCC 1004 at pH 5.6 after 5 days in absence of 10% beef serum; format: functional; outline: as §1
[13] = test system: Trichophyton mentagrophytes; test: Antifungal activity against Trichophyton mentagrophytes ATCC 9129 at pH 7 after 5 days in absence of 10% beef serum; format: functional; outline: as §1
Mucor mucedo [14] = test: Antifungal activity against Mucor mucedo ATCC 7941 at pH 5.6 after 20 h in presence of 10% beef serum; conditions: ATCC 7941, 20 h
Aspergillus niger [15] = test: Antifungal activity against Aspergillus niger ATCC 1004 at pH 7 after 5 days in absence of 10% beef serum; format: functional; outline: as §1
[16] = test system: Trichophyton mentagrophytes; test: Antifungal activity against Trichophyton mentagrophytes ATCC 9129 at pH 7 after 5 days in presence of 10% beef serum; format: functional; outline: as §1
Mucor mucedo [17] = test: Antifungal activity against Mucor mucedo ATCC 7941 at pH 5.6 after 5 days in presence of 10% beef serum; format: functional
Mucor mucedo [18] = test: Antifungal activity against Mucor mucedo ATCC 7941 at pH 7 after 5 days in presence of 10% beef serum; format: functional
Mucor mucedo [19] = test: Antifungal activity against Mucor mucedo ATCC 7941 at pH 7 after 5 days in absence of 10% beef serum; format: functional
Candida albicans [20] = test: Antifungal activity against Candida albicans ATCC 10231 at pH 7 after 5 days in absence of 10% beef serum; format: functional
Candida albicans [21] = test: Antifungal activity against Candida albicans ATCC 10231 at pH 5.6 after 5 days in absence of 10% beef serum; format: functional
[22] = Trichophyton mentagrophytes, ATCC 9129, 120 h, read-out: MIC
[23] = Candida albicans, ATCC 10231, 120 h, read-out: MIC
[24] = Aspergillus niger, ATCC 1004, 120 h, read-out: MIC
[25] = Mucor mucedo, ATCC 7941, 120 h, read-out: MIC

| SMILES | MIC [1, 22] | MIC (Candida albicans [2]; [23]) | MIC (Mucor mucedo [3]) | MIC [4, 22] | MIC (Candida albicans [5]; [23]) | MIC (Candida albicans [6]) | MIC (Candida albicans [7]) | MIC (Mucor mucedo [8]) | MIC (Aspergillus niger [9]; [24]) | MIC (Mucor mucedo [10]; [25]) | MIC (Aspergillus niger [11]; [24]) | MIC (Aspergillus niger [12]; [24]) | MIC [13, 22] | MIC (Mucor mucedo [14]) | MIC (Aspergillus niger [15]; [24]) | MIC [16, 22] | MIC [4] | MIC (Mucor mucedo [18]) | MIC (Aspergillus niger [11]) | MIC (Aspergillus niger [12]) | other results |
| --- | --- | --- | --- | --- | --- | --- | --- | --- | --- | --- | --- | --- | --- | --- | --- | --- | --- | --- | --- | --- | --- |
| COC(=O)[C@H](F)[C@@H](Br)C(=O)OC (relative stereo) | < 1 µg/mL | 8 µg/mL | 14 µg/mL (≈ 57.6 µM) | 3 µg/mL | 16 µg/mL | 16 µg/mL (≈ 65.8 µM) | 6 µg/mL (≈ 24.7 µM) | 20 µg/mL | 14 µg/mL | 12 µg/mL (≈ 49.4 µM) | 40 µg/mL | 12 µg/mL (≈ 49.4 µM) | 3 µg/mL (≈ 12.3 µM) | 12 µg/mL | 30 µg/mL (≈ 123 µM) | 6 µg/mL | – | – | – | – | – |
| COC(=O)C(Br)C(Br)C(=O)OC (racemic) | – | – | – | – | – | – | – | – | – | – | – | – | – | – | – | – | 4 µg/mL | 14 µg/mL | 40 µg/mL | 14 µg/mL (≈ 46.1 µM) | MIC [1]: 2 µg/mL (≈ 6.58 µM); MIC (Candida albicans [2]): 20 µg/mL; MIC (Candida albicans [5]): 60 µg/mL; MIC (Mucor mucedo [17]): 9 µg/mL; MIC (Aspergillus niger [9]): 30 µg/mL; MIC (Mucor mucedo [10]): 6 µg/mL (≈ 19.7 µM); MIC (Mucor mucedo [19]): 8 µg/mL (≈ 26.3 µM); MIC (Candida albicans [20]): 30 µg/mL (≈ 98.7 µM); MIC [13]: 4 µg/mL (≈ 13.2 µM); MIC (Candida albicans [21]): 16 µg/mL (≈ 52.6 µM); MIC (Aspergillus niger [15]): 40 µg/mL (≈ 132 µM); MIC [16]: 10 µg/mL |
| COC(=O)C(Br)C(Br)C(=O)OC (stereo in doubt) | 2 µg/mL (≈ 6.58 µM) | 30 µg/mL | 12 µg/mL (≈ 39.5 µM) | – | 70 µg/mL | 50 µg/mL (≈ 165 µM) | 20 µg/mL (≈ 65.8 µM) | – | 50 µg/mL | 6 µg/mL (≈ 19.7 µM) | – | – | – | 14 µg/mL | 60 µg/mL (≈ 197 µM) | 20 µg/mL | 12 µg/mL | 30 µg/mL | 90 µg/mL | 30 µg/mL (≈ 98.7 µM) | MIC [13]: 9 µg/mL (≈ 29.6 µM) |
| COC(=O)[C@@H](F)[C@@H](Br)C(=O)OC (relative stereo) | < 1 µg/mL | 14 µg/mL | 8 µg/mL (≈ 32.9 µM) | 2 µg/mL | 30 µg/mL | 20 µg/mL (≈ 82.3 µM) | 9 µg/mL (≈ 37 µM) | 12 µg/mL | 20 µg/mL | 7 µg/mL (≈ 28.8 µM) | 40 µg/mL | 20 µg/mL (≈ 82.3 µM) | 2 µg/mL (≈ 8.23 µM) | 8 µg/mL | 40 µg/mL (≈ 165 µM) | 5 µg/mL | – | – | – | – | – |
